Only some compounds are listed: those with a hit (about 2.2% of all), similar ones and a draw of the others.
PvdQ inh = P. aeruginosa PvdQ acylase inhibition | inhibition, % at 10 µM | AID 488965 | purified PvdQ acylase, fluorescence plate reader | hit rate 0.063% among 340,000; in the data active = inhibition above about 30%, passing the limit was not always enough; inconclusive = no clear call, values can overlap the other calls
ERp5 inh = blocks human ERp5 reductase activity on insulin; Q15084; ERp5 insulin aggregation, absorbance 650 nm, 90 min; inhibition, % at 9.99 µM; hit rate 0.05% among 350,000;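 active = mean replicate inhibition above about 25%, with every replicate also reaching it, limit read from the data, passing the limit was not always enough; inconclusive = only one of those two criteria met; inactive = neither criterion met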
Target sequence (Q15084 whole entry, looked up): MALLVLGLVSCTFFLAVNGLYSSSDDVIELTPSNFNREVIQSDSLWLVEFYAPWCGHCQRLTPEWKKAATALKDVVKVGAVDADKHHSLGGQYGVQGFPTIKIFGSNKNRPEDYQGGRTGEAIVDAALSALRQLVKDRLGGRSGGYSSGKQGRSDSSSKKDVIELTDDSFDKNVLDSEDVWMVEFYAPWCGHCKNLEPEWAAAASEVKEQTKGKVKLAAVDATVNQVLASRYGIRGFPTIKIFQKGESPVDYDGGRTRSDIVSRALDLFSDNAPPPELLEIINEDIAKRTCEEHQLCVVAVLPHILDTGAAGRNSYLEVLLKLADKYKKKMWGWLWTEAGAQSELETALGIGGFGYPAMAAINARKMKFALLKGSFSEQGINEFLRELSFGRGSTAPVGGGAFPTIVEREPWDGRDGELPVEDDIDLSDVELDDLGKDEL
PDI turbidity = blocks human protein disulfide isomerase activity. hit rate 0.052% among 350,000. P07237. inhibition, % at 10 µM. PDI insulin aggregation turbidity, A650, 90 min;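 active = mean inhibition across replicates of 30% or more, whatever share of single replicates reach that level; inconclusive = mean inhibition below 30% while every single replicate reaches 30%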
rRNA inh HTS = inhibits bacterial ribosomal RNA function over humanized ribosomes | E. coli WT GFP vs humanized-ribosome RFP mutants, fluorescence, 24 h; stronger effect = lower value; DMSO median 0, no signal -100 | GFP signal change (wild-type ribosome), % (no concentration beside the values) | hit rate 1.6% among 350,000;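 active = significant combined selectivity score with lowered wild-type GFP, culture density cut under 30%, mutant RFP and density less affected; inactive = any of these conditions unmet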
FN deposition inh = fibronectin deposition inhibition; AH1F fibroblasts, Alexa488-fibronectin deposition fluorescence, overnight; inhibition, % at 12.6 µM; hit rate 0.086% among 350,000; AID 743247;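 active = mean inhibition across replicates of 30% or more, regardless of how many single replicates reach that level; inconclusive = mean under 30% yet at least half of replicates reach 30%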
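Measured by – fluorescence 485/525 nm · System – AH1F fibroblast monolayer, labelled fibronectin deposition · Amount – 10000 cells per well · Buffer or medium – serum-reduced DMEM (2% serum) · Doses – single dose, pinned · Also added – fluorescent fibronectin at 24 nM final · Schedule – 1 h cell attachment, overnight exposure to compound and label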
HIV Env fusion = blocks HIV Env-driven cell-cell fusion; HeLa-JRFL Env/CEM21 cell fusion, luciferase; inhibition, % at 12.3 µM; hit rate 1.1% among 360,000; AID 651610;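 active = mean replicate inhibition score of at least 50 and every replicate individually at or above 50; inconclusive = only one of the two criteria met; inactive = mean below 50 and not all replicates reaching 50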
A number is an active result; . = inactive; ? = inconclusive; / = no result given; [ ] = another dose, or the depositor's remark.

SMILES	PvdQ inh	ERp5 inh	PDI turbidity	rRNA inh HTS	FN deposition inh	HIV Env fusion
Cc1ccc(S(=O)(=O)N[C@@H]2CC[C@H](CCn3cc(C4(O)CCCC4)nn3)O[C@@H]2CO)cc1	/	.	/	.	.	.
N=C1/C(=C/c2ccc(-c3cccc(C(=O)O)c3)o2)C(=O)N=C2SC=C(c3ccccc3)N12	.	.	.	-20.7	/	.
CC(C)OC(=O)N(C)C[C@H]1OCc2cn(nn2)CCCC(=O)N([C@H](C)CO)C[C@H]1C	/	.	/	.	.	.
C[C@@H]1CN([C@H](C)CO)S(=O)(=O)c2ccc(C3=CCCC3)cc2O[C@@H]1CN(C)Cc1cccc(C(=O)O)c1	/	.	/	.	/	.
COc1ccccc1NC(=O)C1CCCN(c2ncnc3c2nc2n3CCCCC2)C1 (configuration not stated)	.	.	.	-33	.	.
CC(C)[C@H]1C(=O)N[C@@H](c2ccc3c(c2)OCO3)CC=CC[C@H](C)Oc2ccccc2C(=O)N1C (mixture of isomers)	/	/	/	.	.	/
CCN(CCCNC(=O)CC(C(=O)N1CCc2ccccc21)n1ccnc1)c1ccccc1 (configuration not stated)	.	/	.	/	.	62.6
CCC(=O)N1CCN(c2ccc(Cl)cc2NC(=O)c2ccc([N+](=O)[O-])o2)CC1	.	.	.	.	/	.
COc1ccccc1CNC(=O)C[C@@H]1C[C@@H]2c3cc(NC(=O)C4CCC4)ccc3O[C@@H]2[C@@H](CO)O1	/	.	/	.	.	.
C[C@@H]1CCCCO[C@@H](CN(C)S(=O)(=O)c2ccccc2)[C@H](C)CN([C@H](C)CO)C(=O)c2cc(NC(=O)c3ccccc3)ccc2O1	/	.	/	.	.	.
C[C@@H]1CN([C@H](C)CO)C(=O)Cc2cc(NC(=O)Nc3ccc(F)cc3)ccc2O[C@H]1CN(C)C(=O)Nc1ccc(C(F)(F)F)cc1	/	/	/	.	/	.
C=Cn1cc[n+](CC(=O)c2cc(C(C)(C)C)c(O)c(C(C)(C)C)c2)c1	.	.	.	-19	.	.
C=Cn1cc[n+](CC(=O)c2cccs2)c1	.	.	.	.	.	.
Cc1ccc(CNC(=O)c2ccc(Br)o2)cc1	.	.	.	-18.1	/	/
CC(C)NC(=O)Nc1ccc2c(c1)C(=O)N([C@H](C)CO)C[C@H](C)[C@H](CN(C)CC1CC1)OCCCC[C@H](C)O2	/	/	/	.	/	.
C[C@@H]1CN([C@@H](C)CO)C(=O)c2cc(NC(=O)Nc3ccc(F)cc3)ccc2O[C@@H](C)CCCCO[C@@H]1CN(C)C(=O)CCCN(C)C	/	.	/	.	/	.
O=C(Nc1cc(Cl)ccc1-n1cncn1)c1ccc([N+](=O)[O-])o1	.	.	.	-21	.	.
Cc1onc(-c2ccc(Cl)cc2)c1-c1ccnc(SCC(=O)Nc2cc(Cl)cc(Cl)c2)n1	.	/	.	/	.	75.5
O=C1NC(Cc2ccc(Cl)cc2)COCc2cnnn2CCC1c1ccccc1 (configuration not stated)	/	.	/	.	.	.
Cc1cc(C(=O)N/N=C/c2ccc(-c3cccc(Cl)c3)o2)n[nH]1	.	.	.	-23.1	.	.
CC(=O)c1sc(N/N=C2\CC3CC2C(C)C3(C)C)nc1C (configuration not stated)	.	.	.	-31	.	.
Cc1onc(-c2c(F)cccc2Cl)c1C(=O)N1CCSCC1	/	.	.	-28.9	.	.
CN1C(=O)c2cc(NC(=O)c3cccc(F)c3)ccc2OC[C@@H]2O[C@H](CC(=O)NCC3CCCCC3)CC[C@H]21	/	.	/	.	.	.
CCOc1ccccc1CNC(=O)CCn1ccc2cc(S(=O)(=O)N3CCCCC3)ccc21	.	.	.	.	.	61.5
CC(C)NC(=O)Nc1ccc2c(c1)C(=O)N([C@@H](C)CO)C[C@H](C)[C@H](CN(C)Cc1ccc(C(=O)O)cc1)OCCCC[C@@H](C)O2	/	.	/	.	.	.
SMILES	PvdQ inh	ERp5 inh	PDI turbidity	rRNA inh HTS	FN deposition inh	HIV Env fusion
Oc1ccccc1/C=N/NC(=S)NC1CC2C=CC1C2 (configuration not stated)	.	.	.	-39	.	.
COc1ccc(/C=C2\SC(=S)N(CCC(=O)Nc3ccc(C(=O)O)cc3)C2=O)cc1	.	.	.	.	.	.
COc1ccc(S(=O)(=O)N(C)C[C@H]2Oc3c(NC(=O)NC(C)C)cccc3C(=O)N([C@@H](C)CO)C[C@H]2C)cc1	/	.	/	.	.	.
Cc1cnc(C)c(Nc2nc(C(N)Cc3ccc(C(F)(F)F)cc3)cs2)n1 (configuration not stated)	/	.	.	.	.	106
CCOC(=O)C1CCCN(C(=O)C(C)(C)Oc2ccc(Cl)cc2)C1 (configuration not stated)	.	.	.	-30.5	/	.
COc1ccc(NC(=O)c2ccc(CNc3c(NC4CCCCC4)c(=O)c3=O)cc2)c(OC)c1	.	.	.	.	.	.
CCOC(=O)C1CCCN(C(=O)c2cc3c(C)nc4ccccc4c3o2)C1 (configuration not stated)	.	/	.	/	.	56.2
C[C@H](CO)N1C[C@H](C)[C@H](CN(C)C(=O)Nc2ccccc2)Oc2ccc(NC(=O)Nc3ccc4c(c3)OCO4)cc2C1=O	/	/	/	.	/	.
COc1cc(NC2c3ccccc3C(=O)N2Cc2ccccc2Cl)cc(OC)c1 (configuration not stated)	.	.	.	.	.	65
O=C(Nc1nnc(-c2ccccn2)o1)c1cccc(Cl)c1	.	.	.	-53.9	.	.
CCC(=O)N1CCC1(C)C(=O)Nc1cccc(OC)c1OC (configuration not stated)	/	.	.	.	.	58.1
O=C(ON=C1CCN(S(=O)(=O)c2ccccc2)CC1)c1ccc(F)cc1	.	/	.	/	.	.
Cc1ccc(S(=O)(=O)Nc2cccc3c2O[C@@H](CN(C)Cc2ccc(Cl)c(Cl)c2)[C@@H](C)CN([C@H](C)CO)C3=O)cc1	/	/	/	.	/	86.7[16.7 µM]
C[C@H](CO)N1C[C@H](C)[C@H](CN(C)Cc2ccc(C(=O)O)cc2)OCCCC[C@H](C)Oc2ccc(NC(=O)CCCN(C)C)cc2C1=O	/	.	/	.	/	.
O=C1NC[C@@H](CCCCN2C[C@H](Cc3ccc(O)cc3)N(CCC3CCCCC3)C(=O)C2=O)N(CCc2ccc(O)cc2)C1=O	/	.	/	.	.	.
CCOc1ccc(OCc2ccc(C(=O)O)o2)cc1	.	/	.	/	/	/
COc1ccc(C(CCNCc2ccc(OC(C)C)cc2)C(C)C)cc1 (configuration not stated)	/	.	.	-47.7	.	.
COc1ccc2nc(C(F)(F)Cl)c(C#N)c(N)c2c1	.	.	.	-39.7	.	.
COC(=O)[C@H]1[C@H](CO)[C@H]2Cn3c(ccc(-c4ccncc4)c3=O)[C@H]2N1CC1CCCC1	/	.	/	.	/	/
CC(C)C[C@H]1COc2cc(NCc3ccc(Cl)c(Cl)c3)ccc2S(=O)(=O)N1	/	.	/	-25.6	.	.
CCOC(=O)C1CCCN(C(=O)c2ccc3oc(CCc4ccccc4)nc3c2)C1 (configuration not stated)	.	.	.	-28.7	.	.
COc1ccccc1C1NC(=O)NC(C)=C1C(=O)OCc1ccccc1 (configuration not stated)	.	.	.	-23	.	.
CO[C@H]1CN(C)C(=O)c2ccc(NC(=O)Nc3cccc(F)c3)cc2OC[C@H](C)NC[C@H]1C	/	?	/	.	.	75.5[16.7 µM]
CC(=O)Nc1nc(-c2ccc3c(c2)CC(C)N3C(=O)C2CC2)c(C)s1 (configuration not stated)	.	.	.	.	.	58.6
CCN1C(=O)[C@H]2[C@H]3CN=C(SCc4ccc(C#N)cc4)N3[C@@](C)(C(=O)OC)[C@H]2C1=O	.	.	.	.	.	.
O=C(Cn1c(=O)n(CC2CCCO2)c(=O)c2ccccc21)c1ccc(Cl)c(Cl)c1 (configuration not stated)	.	/	.	/	.	58.0
CC1Cc2cc(C(=O)O)ccc2O1 (configuration not stated)	.	/	.	/	/	/

Screening data as filed in PubChem BioAssay.
